≈ marks a conversion by molar mass, not a printed value. Values belong to the compound of their own block, whether it stands above or below them.
What was measured:
Staphylococcus aureus [1] = assay: Antibacterial activity determined against Staphylococcus aureus; type: functional
Outline: (§1)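 Broth microdilution: an overnight-culture bacterial suspension was added to compound in 2.5% DMSO in water, giving a final inoculum of about 10^2–10^3 CFU/well. Plates were incubated 20–24 h at 37 °C, and growth relative to a no-compound control was read as A595. MIC was given as a range: complete inhibition at the upper concentration, viable cells at the lower.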

[2] = Inhibition of bacterial transcription/translation
Escherichia coli [3] = assay: Antibacterial activity determined against Escherichia coli; type: functional; outline: as §1
Enterococcus faecalis [4] = assay: Antibacterial activity determined against Enterococcus faecalis ATCC 828; type: functional; outline: as §1
Enterococcus hirae = assay: Antibacterial activity determined against gram-positive Enterococcus hirae 29212; type: functional; outline: as §1
Candida albicans = assay: Antifungal activity determined against Candida albicans 10231; type: functional
Outline: as §1, with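 “Candida albicans:” for “Broth microdilution:”, “yeast” for “bacterial”, “40–48” for “20–24”, “25” for “37”, “versus” for “relative to”, “higher” for “upper”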

Enterococcus faecium [5] = assay: Antibacterial activity determined against Enterococcus faecium ATCC 6569; type: functional; outline: as §1
Escherichia coli [6] = assay: Antibacterial activity determined against gram-negativeE. coli 25922; type: functional; outline: as §1
Enterococcus faecalis [7] = assay: Antibacterial activity determined against Enterococcus faecalis ATCC 11823; type: functional; outline: as §1
Streptococcus pyogenes = assay: Antibacterial activity determined against gram-positive Streptococcus pyogenes 49399; type: functional; outline: as §1
Enterococcus faecalis [8] = assay: Antibacterial activity determined against Enterococcus faecalis ATCC 4200; type: functional; outline: as §1
Enterococcus faecalis [9] = assay: Antibacterial activity determined against Enterococcus faecalis ATCC 49757; type: functional; outline: as §1
Staphylococcus aureus [10] = assay: Antibacterial activity determined against gram-positive Staphylococcus aureus 13709; type: functional; outline: as §1
Streptococcus pneumoniae = assay: Antibacterial activity determined against gram-positive Streptococcus pneumoniae 6303; type: functional; outline: as §1
Pseudomonas aeruginosa = assay: Antibacterial activity determined against gram-negativeP. aeruginosa 25416; type: functional; outline: as §1
Klebsiella pneumoniae = assay: Antibacterial activity determined against gram-negativeK. pneumoniae 13383; type: functional; outline: as §1
Proteus vulgaris = assay: Antibacterial activity determined against gram-negativeP. vulgaris 8427; type: functional; outline: as §1
Enterococcus faecalis [11] = assay: Antibacterial activity determined against Enterococcus faecalis ATCC 23241; type: functional; outline: as §1
Enterococcus faecium [12] = assay: Antibacterial activity determined against Enterococcus faecium ATCC 882; type: functional; outline: as §1

Structure (SMILES): Clc1cc2nc(C3CCNCC3)[nH]c2cc1Cl
- MIC (Staphylococcus aureus [1]): > 100 µM
- IC50 [2]: > 100 µM
- MIC (Escherichia coli [3]): > 100 µM

Structure (SMILES): O=[N+]([O-])c1ccc(Cn2c(C3CCNCC3)nc3cc(Cl)c(Cl)cc32)cc1
- MIC (Staphylococcus aureus [1]): 50 µM (≈ 20.3 µg/mL)
- IC50 [2]: > 100 µM
- MIC (Escherichia coli [3]): > 100 µM

Structure (SMILES): Clc1cc2nc(C3CCNCC3)n(Cc3ccncc3)c2cc1Cl
- MIC (Staphylococcus aureus [1]): 50 µM (≈ 18.1 µg/mL)
- IC50 [2]: > 100 µM
- MIC (Escherichia coli [3]): 50 µM (≈ 18.1 µg/mL)

Structure (SMILES): CCn1c(C2CCNCC2)nc2cc(Cl)c(Cl)cc21
- MIC (Staphylococcus aureus [1]): > 100 µM
- IC50 [2]: > 100 µM
- MIC (Escherichia coli [3]): > 100 µM

Structure (SMILES): Clc1cc2nc(C3CCNCC3)n(Cc3ccc(Cn4cncn4)cc3)c2cc1Cl
- MIC (Staphylococcus aureus [1]): 12 µM (≈ 5.3 µg/mL)
- IC50 [2]: > 100 µM
- MIC (Escherichia coli [3]): 12 µM (≈ 5.3 µg/mL)

Structure (SMILES): Clc1cc2nc(C3CCNCC3)n(Cc3cccnc3)c2cc1Cl
- MIC (Staphylococcus aureus [1]): 50 µM (≈ 18.1 µg/mL)
- IC50 [2]: > 100 µM
- MIC (Escherichia coli [3]): 50 µM (≈ 18.1 µg/mL)

Structure (SMILES): Clc1cc2nc(C3CCNCC3)n(Cc3ccc(CNCCc4cc5ccccc5[nH]4)cc3)c2cc1Cl
- MIC (Staphylococcus aureus [1]): 12 µM (≈ 6.39 µg/mL)
- IC50 [2]: > 100 µM
- MIC (Escherichia coli [3]): 12 µM (≈ 6.39 µg/mL)

Structure (SMILES): O=C(O)c1cn(C2CC2)c2cc(N3CCNCC3)c(F)cc2c1=O [CIPROFLOXACIN]
- MIC (Staphylococcus aureus [1]): 0.75 µM (≈ 0.249 µg/mL)
- IC50 [2]: > 100 µM
- MIC (Escherichia coli [3]): 0.75 µM (≈ 0.249 µg/mL)

Structure (SMILES): NC[C@@H]1O[C@H](O[C@H]2[C@@H](O)[C@H](O[C@@H]3[C@@H](O)[C@H](N)C[C@H](N)[C@H]3O[C@H]3O[C@H](CO)[C@@H](O)[C@H](O)[C@H]3N)O[C@@H]2CO)[C@H](N)[C@@H](O)[C@@H]1O [PAROMOMYCIN]
- MIC (Staphylococcus aureus [1]): 1 µM (≈ 0.616 µg/mL)
- IC50 [2]: 0.56 µM
- MIC (Escherichia coli [3]): 3 µM (≈ 1.85 µg/mL)

More lines, now with the values ahead:

- MIC (Enterococcus faecalis [4]): 50 µM (≈ 25.8 µg/mL)
- MIC (Enterococcus hirae): 1 µM (≈ 0.517 µg/mL)
- MIC (Staphylococcus aureus [1]): 6 µM (≈ 3.1 µg/mL)
- MIC (Candida albicans): > 100 µM
- MIC (Enterococcus faecium [5]): 12 µM (≈ 6.2 µg/mL)
- MIC (Escherichia coli [6]): 6 µM (≈ 3.1 µg/mL)
- MIC (Enterococcus faecalis [7]): 6 µM (≈ 3.1 µg/mL)
- MIC (Streptococcus pyogenes): 3 µM (≈ 1.55 µg/mL)
- IC50 [2]: > 100 µM
- MIC (Enterococcus faecalis [8]): 25 µM (≈ 12.9 µg/mL)
- MIC (Escherichia coli [3]): 6 µM (≈ 3.1 µg/mL)
- MIC (Enterococcus faecalis [9]): 50 µM (≈ 25.8 µg/mL)
- MIC (Staphylococcus aureus [10]): 6 µM (≈ 3.1 µg/mL)
- MIC (Streptococcus pneumoniae): 6 µM (≈ 3.1 µg/mL)
- MIC (Pseudomonas aeruginosa): 25 µM (≈ 12.9 µg/mL)
- MIC (Klebsiella pneumoniae): 6 µM (≈ 3.1 µg/mL)
- MIC (Proteus vulgaris): 12 µM (≈ 6.2 µg/mL)
Structure (SMILES): NCCCCCCCCNCc1ccc(Cn2c(C3CCNCC3)nc3cc(Cl)c(Cl)cc32)cc1

- MIC (Enterococcus hirae): 3 µM (≈ 1.56 µg/mL)
- MIC (Staphylococcus aureus [1]): 3 µM (≈ 1.56 µg/mL)
- MIC (Candida albicans): > 100 µM
- MIC (Escherichia coli [6]): 12 µM (≈ 6.22 µg/mL)
- MIC (Streptococcus pyogenes): 3 µM (≈ 1.56 µg/mL)
- IC50 [2]: 10 µM
- MIC (Escherichia coli [3]): 12 µM (≈ 6.22 µg/mL)
- MIC (Staphylococcus aureus [10]): 3 µM (≈ 1.56 µg/mL)
- MIC (Streptococcus pneumoniae): 6 µM (≈ 3.11 µg/mL)
- MIC (Pseudomonas aeruginosa): 12 µM (≈ 6.22 µg/mL)
- MIC (Klebsiella pneumoniae): 12 µM (≈ 6.22 µg/mL)
- MIC (Proteus vulgaris): 25 µM (≈ 13 µg/mL)
Structure (SMILES): NCCN(CCN)CCNCc1ccc(Cn2c(C3CCNCC3)nc3cc(Cl)c(Cl)cc32)cc1

- MIC (Staphylococcus aureus [1]): > 100 µM
- IC50 [2]: > 100 µM
- MIC (Escherichia coli [3]): > 100 µM
Structure (SMILES): Fc1ccc(Cn2c(C3CCNCC3)nc3cc(Cl)c(Cl)cc32)cc1

- MIC (Enterococcus hirae): 3 µM (≈ 1.45 µg/mL)
- MIC (Staphylococcus aureus [1]): 6 µM (≈ 2.9 µg/mL)
- MIC (Candida albicans): > 100 µM
- MIC (Escherichia coli [6]): 12 µM (≈ 5.8 µg/mL)
- MIC (Streptococcus pyogenes): 6 µM (≈ 2.9 µg/mL)
- IC50 [2]: 25 µM
- MIC (Escherichia coli [3]): 12 µM (≈ 5.8 µg/mL)
- MIC (Staphylococcus aureus [10]): 6 µM (≈ 2.9 µg/mL)
- MIC (Streptococcus pneumoniae): 12 µM (≈ 5.8 µg/mL)
- MIC (Pseudomonas aeruginosa): 25 µM (≈ 12.1 µg/mL)
- MIC (Klebsiella pneumoniae): 12 µM (≈ 5.8 µg/mL)
- MIC (Proteus vulgaris): 25 µM (≈ 12.1 µg/mL)
Structure (SMILES): Clc1cc2nc(C3CCNCC3)n(Cc3ccc(CNCCc4c[nH]cn4)cc3)c2cc1Cl

- MIC (Staphylococcus aureus [1]): 12 µM (≈ 5.67 µg/mL)
- IC50 [2]: > 100 µM
- MIC (Escherichia coli [3]): 12 µM (≈ 5.67 µg/mL)
Structure (SMILES): Clc1cc2nc(C3CCNCC3)n(Cc3ccc(CNC[C@@H]4CCCN4)cc3)c2cc1Cl

- MIC (Staphylococcus aureus [1]): > 100 µM
- IC50 [2]: > 100 µM
- MIC (Escherichia coli [3]): > 100 µM
Structure (SMILES): Clc1cc2nc(C3CCNCC3)n(Cc3ccc(CBr)cc3)c2cc1Cl

- MIC (Enterococcus hirae): 1 µM (≈ 0.489 µg/mL)
- MIC (Staphylococcus aureus [1]): 6 µM (≈ 2.93 µg/mL)
- MIC (Candida albicans): > 100 µM
- MIC (Escherichia coli [6]): 12 µM (≈ 5.86 µg/mL)
- MIC (Streptococcus pyogenes): 3 µM (≈ 1.47 µg/mL)
- IC50 [2]: > 100 µM
- MIC (Escherichia coli [3]): 12 µM (≈ 5.86 µg/mL)
- MIC (Staphylococcus aureus [10]): 6 µM (≈ 2.93 µg/mL)
- MIC (Streptococcus pneumoniae): 12 µM (≈ 5.86 µg/mL)
- MIC (Pseudomonas aeruginosa): 25 µM (≈ 12.2 µg/mL)
- MIC (Klebsiella pneumoniae): 12 µM (≈ 5.86 µg/mL)
- MIC (Proteus vulgaris): 25 µM (≈ 12.2 µg/mL)
Structure (SMILES): NCCCCCCNCc1ccc(Cn2c(C3CCNCC3)nc3cc(Cl)c(Cl)cc32)cc1

- MIC (Enterococcus faecalis [4]): 12 µM (≈ 5.53 µg/mL)
- MIC (Enterococcus hirae): 3 µM (≈ 1.38 µg/mL)
- MIC (Staphylococcus aureus [1]): 6 µM (≈ 2.76 µg/mL)
- MIC (Candida albicans): > 100 µM
- MIC (Enterococcus faecium [5]): 12 µM (≈ 5.53 µg/mL)
- MIC (Escherichia coli [6]): 25 µM (≈ 11.5 µg/mL)
- MIC (Enterococcus faecalis [7]): 12 µM (≈ 5.53 µg/mL)
- MIC (Streptococcus pyogenes): 6 µM (≈ 2.76 µg/mL)
- IC50 [2]: 50 µM
- MIC (Enterococcus faecalis [8]): 12 µM (≈ 5.53 µg/mL)
- MIC (Escherichia coli [3]): 25 µM (≈ 11.5 µg/mL)
- MIC (Enterococcus faecalis [9]): 12 µM (≈ 5.53 µg/mL)
- MIC (Enterococcus faecalis [11]): 12 µM (≈ 5.53 µg/mL)
- MIC (Staphylococcus aureus [10]): 6 µM (≈ 2.76 µg/mL)
- MIC (Streptococcus pneumoniae): 25 µM (≈ 11.5 µg/mL)
- MIC (Pseudomonas aeruginosa): 25 µM (≈ 11.5 µg/mL)
- MIC (Klebsiella pneumoniae): 25 µM (≈ 11.5 µg/mL)
- MIC (Enterococcus faecium [12]): 12 µM (≈ 5.53 µg/mL)
Structure (SMILES): NCCCCNCc1ccc(Cn2c(C3CCNCC3)nc3cc(Cl)c(Cl)cc32)cc1

— ChEMBL document CHEMBL1136237, “2-piperidin-4-yl-benzimidazoles with broad spectrum antibacterial activities” (2003)
